Hck-Nef inh: human Hck-Nef kinase inhibition; P08631; hit rate 0.68% among 220,000; Recombinant Hck-YEEI plus Nef, Z-Lyte FRET kinase assay; inhibition, % at 20 µM;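 active = Hck-Nef kinase inhibition above about 50%, limit read from the data; inactive = inhibition below that limit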;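 also: 0% = DMSO with Hck plus Nef and 100% = Hck alone without Nef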
RanGTP-Impb inh: inhibitors of RanGTP-importin-beta interaction, primary screen, biochemical, FRET, CFP-Ran, YFP-importin-beta, homogeneous; cell-free CFP-Ran/YFP-importin-beta FRET ratio; inhibition, % (no concentration beside the values); hit rate 1.1% among 300,000; AID 2216;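 active = more than half of the replicate wells show a fall in the fluorescence ratio signal beyond about 16%, limit read from the data, passing the limit was not always enough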;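 also: 0% = DMSO wells and 100% = Ran loaded with GDP instead of GTP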
Runt-CBFb FRET: blocks binding of human RUNX1 Runt domain to CBFb; hit rate 0.46% among 220,000; Cerulean-Runt/Venus-CBFb FRET ratio 530/480, 1 h; inhibition, % at 20 µM; AID 1496;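 active = inhibition over about 50% at 20 µM in the single-dose screen, limit read from the data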;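 also: 0% = DMSO wells and 100% = excess unlabeled CBFb competitor control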
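Measured by: fluorescence energy transfer, 422 nm excitation, 530/480 nm emission; test system: Cerulean-tagged RUNX1 Runt domain (FRET donor) fusion protein; buffer or medium: Tris pH 7.5 buffer with BSA; compound: one dose, 20 µM compound, 1% DMSO; times: two 1 h room-temperature incubations shielded from light; benchmarks: unlabeled CBFb 5 µM, positive control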
RBBP9 inh: human RBBP9 hydrolase inhibition. O75884. recombinant RBBP9, FP-Rh probe fluorescence polarization. inhibition, % at 7.94 µM. hit rate 0.2% among 220,000. AID 1515;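 active = inhibition above the campaign mean of all tested compounds plus 3 SD, cut at about 14% in these data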;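 also: plate controls were DMSO wells with RBBP9 for no effect and wells lacking RBBP9 protein for full effect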
Target sequence (O75884 whole entry, looked up): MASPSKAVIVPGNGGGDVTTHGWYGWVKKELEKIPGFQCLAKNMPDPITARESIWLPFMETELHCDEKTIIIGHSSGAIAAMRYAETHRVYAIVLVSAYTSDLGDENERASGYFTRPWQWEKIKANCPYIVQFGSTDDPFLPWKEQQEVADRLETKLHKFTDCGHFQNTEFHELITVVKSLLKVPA
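Test system: recombinant human RBBP9. Quantity: 2.5 µM RBBP9 dispensing solution, before mixing. Detection: FP readout at 525/598 nm. Reagent: Serine-hydrolase probe FP-Rh, 375 nM pre-mixing. Measure: % inhibition. Control set: DMSO-treated enzyme wells and wells lacking RBBP9. Buffer or medium: Tris-NaCl-Pluronic buffer, pH 8.0. Times: preincubation 30 min plus labeling 45 min at 25 °C.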
PfM18AAP inh: blocks P. falciparum M18 aspartyl aminopeptidase; recombinant PfM18AAP, H-Glu-NHMec fluorogenic cleavage; inhibition, % at 7.35 µM; hit rate 1.2% among 290,000; AID 1822;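 active = inhibition above the campaign mean inhibition over all tested compounds plus 3 SD, cut at about 28% in these data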;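 also: 0% = plate median of test compound wells and 100% = 2 mM ZnCl2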
Runt-SMMHC FRET: inhibitors of human RUNX1 Runt domain binding to CBFb-SMMHC | Q01196+Q13951 | Cerulean-Runt/Venus-CBFb-SMMHC FRET ratio 530/480, 1 h | inhibition, % at 20 µM | hit rate 0.74% among 220,000 | AID 1434;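 active = mean inhibition across duplicate retests at 20 µM reaching about 50%, limit read from the data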;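 also: 0% = DMSO wells and 100% = wells with excess untagged CBFb-SMMHC; inhibitors lower the FRET ratio by blocking Runt binding to CBFb-SMMHC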
* hit, by the source's call; ? = inconclusive; · = not tested or not shown; + = active, no number. Only some compounds are listed: those with a hit (about 2.9% of all), similar ones and a draw of the others.

SMILES	Hck-Nef inh	RanGTP-Impb inh	Runt-CBFb FRET	RBBP9 inh	PfM18AAP inh	Runt-SMMHC FRET
O=Cc1ccc(O)cc1O	·	4.7	·	·	8.4	·
CC(C)Nc1ncnc2c1cnn2-c1ccccc1	20.9	0.0	·	-4.1	-6.8	1.4
COc1cccc(NC(=O)C2CCCO2)c1 (stereo unspecified)	·	-1.4	·	·	0.6	·
CCCNc1c(NC(=O)c2ccc3c(c2)OCO3)c(=O)oc2ccccc12	·	-1.1	·	·	-13.6	·
CC(=O)Oc1ccc(N2C(=O)C3C4C=CC(CO)(O4)C3C2=O)cc1 (stereo unspecified)	0.3	1.1	14.0	-5.1	-125.5	0.4
Cc1ccc(N2C(=O)c3ccccc3C2C(=O)c2ccc(O)cc2O)cc1 (stereo unspecified)	-69.4	-2.1	46.2	5.6	30.1*	20.2
CCCc1cc(C(=O)Cc2nc3ccccc3s2)c(O)cc1O	9.9	111.6*	·	2.0	9.4	-21.1
O=c1[nH]c(C(Cl)(Cl)Cl)nc2ccc3ccccc3c12	·	0.3	·	·	-6.2	·
N=c1c(C(=O)NCCN2CCOCC2)cc2c(=O)n3ccccc3nc2n1CCc1ccccc1	·	155.9*	·	·	-5.4	·
COC(=O)c1c(Cl)c2n3ccccc3c(C)c(-c3ccccc3)c-2c1C(=O)OC	1.8	19.1*	0.8	-3.0	-2.8	-7.2
Cc1ccc2nc(N3CCN(C(=O)CCCC(=O)O)CC3)nc(-c3ccccc3)c2c1	·	16.6*	·	·	15.8	·
COc1cc(NC(=O)NC2Cc3ccccc3C2)cc(OC)c1	·	1.1	·	·	-1.4	·
Cc1cccn2c(=O)c3cc(C(=O)NCCN4CCOCC4)n(C)c3nc12	·	4.1	·	·	4.3	·
CC(C)CC[n+]1ccn(-c2nc3ccccc3nc2[N-]S(=O)(=O)c2ccc(Cl)cc2)c1	14.1	30.2*	10.7	-2.1	-2.9	25.9
Cc1ccc(-c2nnnn2-c2ccccc2C(=O)O)cc1	·	0.3	·	·	·	·
N=c1c(C(=O)NCCc2ccccc2)cc2c(=O)n3ccccc3nc2n1Cc1ccco1	·	73.7*	·	·	-1.5	·
COc1cc(OC)cc(-c2n[nH]c(=S)n2-c2ccc3c(c2)OCO3)c1	1.6	?	5.0	-13.6	31.7*	23.6
COc1cc2cc(C(=O)N3CCN(Cc4ccc5c(c4)OCO5)CC3)c(=O)oc2cc1OC	28.6	6.4	27.8	-0.1	1.2	54.7*
COc1cccc(/C(O)=C2/C(=O)C(=O)N(c3cc(C)on3)C2c2cccs2)c1 (stereo unspecified)	1.2	1.2	77.2*	-6.6	13.7	145.1*
Cc1ccc2cc(CN(Cc3ccc4c(c3)OCO4)Cc3nnnn3Cc3ccco3)c(=O)[nH]c2c1C	9.9	3.6	19.5	-7.5	14.8	17.2
O=C(NCCCn1ccnc1)/C(=C\c1ccc(Br)cc1)NC(=O)c1ccccc1	·	0.4	·	·	-5.1	·
COc1cccc(N2C(=O)Nc3ccc(Br)cc3C2(O)C(=O)NCCN(C)C)c1 (stereo unspecified)	·	?	·	·	-5.3	·
CCN(CC)C(=S)SCC(=O)Nc1ccc(S(N)(=O)=O)cc1	-1.5	0.2	0.7	-3.6	3.7	-1.0
Cc1cccc(CSc2nc3[nH]ncc3c(=O)[nH]2)c1	17.2	7.5	0.8	-8.1	14.1	-2.3
Cc1cccn2c(=O)c3cc(C(=O)NCC4CCCO4)c(=N)n(C4CCCCC4)c3nc12 (stereo unspecified)	·	+	·	·	-11.7	·
Cc1c(O)ccc(-c2n[nH]c(C(=O)O)c2-c2nc3ccccc3s2)c1O	23.5	10.5	-1.2	-7.5	29.9*	-7.1
CCN(CC)C(=O)COc1coc(CN2CCN(c3ccccc3)CC2)cc1=O	·	2.2	·	·	-11.2	·
COc1ccc(-c2ccc(-c3noc(C4CCCCC4)n3)c(OC)n2)cc1	1.3	18.9*	0.5	-3.7	2.9	5.0
CC(=O)N1c2ccccc2C2(O)N=C(C)SC12 (stereo unspecified)	-0.7	·	19.9	2.4	41.9*	51.8*
